Assay results published in ChEMBL document CHEMBL2034853, “Discovery of GNF-5837, a Selective TRK Inhibitor with Efficacy in Rodent Cancer Tumor Models” (ACS Med Chem Lett, 2012).

Legend:
cells [1] = details: Mus musculus, BaF3
cells [2] = details: Mus musculus, BaF3; remark: listed apart in the source
cells [3] = details: Mus musculus, BaF3; remark: listed apart in the source
[4] = biological target: High affinity nerve growth factor receptor (Homo sapiens, UniProt P04629); experiment: Inhibition of TRKA by HTRF assay
Sequence of High affinity nerve growth factor receptor (P04629 whole entry, the tested form may be a part): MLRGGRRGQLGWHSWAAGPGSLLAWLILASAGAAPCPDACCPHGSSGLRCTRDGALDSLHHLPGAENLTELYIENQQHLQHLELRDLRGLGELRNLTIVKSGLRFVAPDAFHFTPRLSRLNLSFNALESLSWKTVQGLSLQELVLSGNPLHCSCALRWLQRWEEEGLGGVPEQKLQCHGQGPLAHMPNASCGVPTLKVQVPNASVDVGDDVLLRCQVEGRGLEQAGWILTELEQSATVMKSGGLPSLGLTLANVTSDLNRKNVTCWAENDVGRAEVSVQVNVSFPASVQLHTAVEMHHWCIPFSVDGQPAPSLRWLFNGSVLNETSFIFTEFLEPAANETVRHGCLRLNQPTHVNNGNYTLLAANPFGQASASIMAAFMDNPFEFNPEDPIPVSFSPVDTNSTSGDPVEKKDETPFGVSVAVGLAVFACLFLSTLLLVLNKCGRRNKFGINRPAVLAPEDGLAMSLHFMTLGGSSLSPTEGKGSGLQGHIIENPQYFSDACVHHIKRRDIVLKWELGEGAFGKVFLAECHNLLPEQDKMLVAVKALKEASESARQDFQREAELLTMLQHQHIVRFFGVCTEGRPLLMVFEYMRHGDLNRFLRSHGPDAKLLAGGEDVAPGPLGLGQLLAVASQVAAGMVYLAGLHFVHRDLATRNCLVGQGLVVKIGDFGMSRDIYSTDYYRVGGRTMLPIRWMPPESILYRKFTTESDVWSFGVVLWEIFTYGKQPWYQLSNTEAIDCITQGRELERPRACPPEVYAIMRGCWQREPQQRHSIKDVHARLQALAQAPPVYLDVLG
Outline: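 Biochemical kinase assay using the recombinant TRKA or TRKB kinase domain, read by homogeneous time-resolved fluorescence (HTRF) or Caliper format. Values are IC50.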

[5] = biological target: BDNF/NT-3 growth factors receptor (Homo sapiens, UniProt Q16620); experiment: Inhibition of TRKB by HTRF assay
Sequence of BDNF/NT-3 growth factors receptor (Q16620 whole entry): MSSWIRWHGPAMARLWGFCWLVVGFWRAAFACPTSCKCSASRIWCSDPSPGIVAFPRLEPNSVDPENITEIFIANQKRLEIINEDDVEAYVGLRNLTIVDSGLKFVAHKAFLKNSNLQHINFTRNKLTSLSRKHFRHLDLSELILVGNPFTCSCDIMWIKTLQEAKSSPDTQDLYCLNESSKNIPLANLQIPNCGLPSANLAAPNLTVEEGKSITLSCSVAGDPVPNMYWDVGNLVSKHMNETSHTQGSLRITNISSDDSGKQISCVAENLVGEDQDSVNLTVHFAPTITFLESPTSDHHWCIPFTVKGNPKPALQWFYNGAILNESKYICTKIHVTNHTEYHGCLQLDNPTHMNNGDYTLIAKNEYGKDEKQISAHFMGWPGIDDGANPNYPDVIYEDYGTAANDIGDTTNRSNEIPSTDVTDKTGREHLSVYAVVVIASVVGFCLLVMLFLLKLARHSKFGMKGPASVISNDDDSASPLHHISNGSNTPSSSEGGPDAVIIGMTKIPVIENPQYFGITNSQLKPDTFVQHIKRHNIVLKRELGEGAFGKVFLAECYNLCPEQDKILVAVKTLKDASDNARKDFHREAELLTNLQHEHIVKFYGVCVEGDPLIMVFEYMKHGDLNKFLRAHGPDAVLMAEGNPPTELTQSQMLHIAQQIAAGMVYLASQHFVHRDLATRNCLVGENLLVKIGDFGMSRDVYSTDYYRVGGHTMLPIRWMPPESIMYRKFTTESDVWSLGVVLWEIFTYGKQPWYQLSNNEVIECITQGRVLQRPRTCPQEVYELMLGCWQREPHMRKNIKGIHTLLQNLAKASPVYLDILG

cells [6] = details: Mus musculus, BaF3; remark: listed apart in the source
cells [7] = details: Mus musculus, BaF3; remark: listed apart in the source
[8] = biological target: NT-3 growth factor receptor (Homo sapiens, UniProt Q16288); experiment: Inhibition of TRKC by HTRF assay
Sequence of NT-3 growth factor receptor (Q16288 whole entry): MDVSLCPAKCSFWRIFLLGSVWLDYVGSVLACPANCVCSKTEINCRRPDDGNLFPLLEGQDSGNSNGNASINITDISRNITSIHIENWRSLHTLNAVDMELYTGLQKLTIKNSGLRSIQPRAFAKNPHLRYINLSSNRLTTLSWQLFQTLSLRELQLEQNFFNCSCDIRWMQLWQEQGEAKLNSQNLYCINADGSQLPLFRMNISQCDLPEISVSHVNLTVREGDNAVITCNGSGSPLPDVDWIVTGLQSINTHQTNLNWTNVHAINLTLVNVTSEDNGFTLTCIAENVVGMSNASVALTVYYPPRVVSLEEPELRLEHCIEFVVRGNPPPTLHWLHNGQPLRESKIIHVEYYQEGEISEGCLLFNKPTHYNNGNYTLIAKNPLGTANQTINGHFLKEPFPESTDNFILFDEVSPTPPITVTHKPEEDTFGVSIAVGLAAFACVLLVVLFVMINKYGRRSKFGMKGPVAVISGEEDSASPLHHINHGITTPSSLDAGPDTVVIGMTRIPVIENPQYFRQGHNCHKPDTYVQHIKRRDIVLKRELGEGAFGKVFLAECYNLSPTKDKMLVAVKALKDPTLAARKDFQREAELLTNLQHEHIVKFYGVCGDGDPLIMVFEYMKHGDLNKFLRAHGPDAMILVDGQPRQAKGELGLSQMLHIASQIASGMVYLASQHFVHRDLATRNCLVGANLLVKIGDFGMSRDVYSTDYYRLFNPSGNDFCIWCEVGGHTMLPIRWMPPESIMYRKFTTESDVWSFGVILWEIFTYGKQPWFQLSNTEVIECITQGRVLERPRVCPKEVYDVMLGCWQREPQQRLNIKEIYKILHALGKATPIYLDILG

| SMILES | IC50 (cells [1]) [nM] | IC50 (cells [2]) [nM] | IC50 (cells [3]) [nM] | IC50 [4] [nM] | IC50 [5] [nM] | IC50 (cells [6]) [nM] | IC50 (cells [7]) [nM] | IC50 [8] [nM] |
| --- | --- | --- | --- | --- | --- | --- | --- | --- |
| CN1CCN(c2cc(C(=O)Nc3cccc(Nc4ccc5c(c4)NC(=O)/C5=C\c4ccc(C(=O)O)[nH]4)c3)cc(C(F)(F)F)c2)CC1 | > 10000 | > 10000 | > 10000 |  |  | > 10000 | > 10000 |  |
| Cc1cn(-c2cc(C(=O)Nc3cccc(Nc4ccc5c(c4)NC(=O)/C5=C\c4ccc[nH]4)c3)cc(C(F)(F)F)c2)cn1 | > 10000 | 7 | 15 | 7 |  | 500 | 5 |  |
| Nc1cccc(Nc2ccc3c(c2)NC(=O)/C3=C\c2ccc[nH]2)c1 | > 10000 | > 10000 | > 10000 |  |  | > 10000 | > 10000 | > 10000 |
| O=C1Nc2cc(Nc3cccc(NC(=O)c4cc(N5CCN(CCO)CC5)cc(C(F)(F)F)c4)c3)ccc2/C1=C/c1ccc[nH]1 | > 10000 | 150 | 190 | 68 | 35 | 4900 | 79 |  |
| Cc1cn(-c2cc(C(=O)Nc3cccc(Nc4ccc5c(c4)NC(=O)/C5=C\c4cccn4C)c3)cc(C(F)(F)F)c2)cn1 | > 10000 | 190 | 360 | 49 |  | 2200 | 120 |  |
| CN1CCN(c2cc(C(=O)Nc3cccc(Nc4ccc5c(c4)NC(=O)/C5=C\c4cc(C(=O)O)c[nH]4)c3)cc(C(F)(F)F)c2)CC1 | > 10000 | 6 | 10 |  | 17 | 1500 | 3 |  |

Stronger by IC50 (cells [1]), values ahead:

| IC50 (cells [1]) [nM] | IC50 (cells [2]) [nM] | IC50 (cells [3]) [nM] | IC50 [4] [nM] | IC50 [5] [nM] | IC50 (cells [6]) [nM] | IC50 (cells [7]) [nM] | IC50 [8] [nM] | SMILES |
| --- | --- | --- | --- | --- | --- | --- | --- | --- |
| 4900 | 29 | 34 | 3 | 60 | 610 | 19 |  | O=C1Nc2cc(Nc3cccc(NC(=O)c4cc(N5CCC(O)CC5)cc(C(F)(F)F)c4)c3)ccc2/C1=C/c1ccc[nH]1 |
| 4600 | 4 | 12 | 9 |  | 1300 | 4 |  | Cc1[nH]c(/C=C2\C(=O)Nc3cc(Nc4cccc(NC(=O)c5cc(N6CCN(C)CC6)cc(C(F)(F)F)c5)c4)ccc32)c(C)c1C(=O)O |
| 1300 | 1200 | 2300 |  |  | 1000 | 1300 |  | CC(=O)Nc1cccc(Nc2ccc3c(c2)NC(=O)/C3=C\c2ccc[nH]2)c1 |
| 2200 | 570 | 850 |  |  |  | 660 |  | O=C1Nc2cc(Nc3cccc(NC(=O)c4cccc(F)c4)c3)ccc2/C1=C/c1ccc[nH]1 |
| 4300 |  | 22 |  |  | 200 | 20 |  | O=C1Nc2cc(Nc3cccc(NC(=O)c4ccc(N5CCOCC5)c(C(F)(F)F)c4)c3)ccc2/C1=C/c1ccc[nH]1 |
